Compound activity as filed in PubChem BioAssay.
NR2E3 ag-1: NR2E3 agonists in two-hybrid cells, primary screen, cell-based, luminescence, CHO-S, Gal4-NCOR/VP16-NR2E3; Photoreceptor-specific nuclear receptor (Homo sapiens), Q9Y5X4; AID 602229, 2012; luciferase; inhibition of corepressor binding, % at 3.98 µM; 0.35% of 360,000 active;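 active = inhibition above the mean of all tested compounds plus 3 SD, cut at about 70% in these data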;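 note: higher means lower luciferase signal from less NR2E3 corepressor binding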
Target sequence (Q9Y5X4 whole entry, looked up, the tested form may be a part): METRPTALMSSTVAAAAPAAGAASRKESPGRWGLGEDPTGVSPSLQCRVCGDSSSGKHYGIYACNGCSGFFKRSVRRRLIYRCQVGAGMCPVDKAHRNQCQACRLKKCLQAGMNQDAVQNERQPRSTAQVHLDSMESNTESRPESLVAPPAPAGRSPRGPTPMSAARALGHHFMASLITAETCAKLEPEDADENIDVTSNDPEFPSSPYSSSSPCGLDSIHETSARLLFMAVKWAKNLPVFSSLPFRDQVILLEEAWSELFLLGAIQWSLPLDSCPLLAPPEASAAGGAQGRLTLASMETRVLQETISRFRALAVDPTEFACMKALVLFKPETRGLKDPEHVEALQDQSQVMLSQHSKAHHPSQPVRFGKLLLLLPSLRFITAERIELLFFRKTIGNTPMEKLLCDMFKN
Jurkat NFkB inh: inhibitors of induced NF-kB luciferase reporter, primary screen, TCR NF-kB activation inhibitor project, cell-based, luminescence, uHTS | Jurkat, PMA/ionomycin-induced NF-kB luciferase reporter | inhibition, % at 4 µM | 0.53% of 330,000 active | AID 435003, 2010; in the data active = inhibition above about 50%
MPTP inh: mitochondrial permeability transition pore inhibitors, primary screen, biochemical, isolated mouse mitochondria, absorbance | Ca2+ swelling absorbance, 30 min | inhibition, % at 10 µM | 1.4% of 360,000 active | AID 602449, 2012;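 active = inhibition of 50% or more, scaled per plate between neutral and stimulator controls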
aDG glyco act: activators of alpha-DG glycosylation, primary screen, uHTS, Pro5-aDG cells, AlphaScreen; alpha-DG glycosylation AlphaScreen (IIH6); 0% Pro5, 100% B10-LARGE cell signal; activation, % at 10 µM; 0.22% of 360,000 active;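 active = activation of at least 8% versus controls, or a plate z-score of at least 8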;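 note: Pro5 are CHO cells carrying HIG-tagged alpha-DG that lacks glycosylation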
697 NFkB inh: inhibitors of PMA/ionomycin-induced NF-kB reporter, 697 cells, primary screen, B-cell NF-kB inhibitor project, cell-based, luminescence, uHTS | 697 B-cell NF-kB luciferase reporter, 16 h | inhibition, % at 4 µM | 0.33% of 330,000 active | AID 435022, 2010; in the data active = inhibition above about 35%
NR2E3 ag-2: inhibitors of NR2E3-RetCOR corepressor binding, primary screen, NR2E3 agonist project, biochemical, TR-FRET, GST-NR2E3, biotin-RetCOR; 0.12% of 320,000 active; AID 2300, 2010; 1536-well; inhibition of corepressor binding, % at 4.78 µM; Photoreceptor-specific nuclear receptor (Homo sapiens), Q9Y5X4;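 active = percent inhibition above the cutoff of mean plus 3 SD of all tested compounds, set per screening campaign, cut at about 20% in these data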
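Assay system: NR2E3–RetCOR corepressor complex. Quantity: 1.35 nM GST-NR2E3. Buffer or medium: pH 7.5 Tris-based buffer. Reagent: biotinylated RetCOR corepressor at 7 nM final. Schedule: 5 h at 4 °C. Detection: TR-FRET, emission read at 617 and 671 nm. Replicates: one well per compound, singlicate testing.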
Rh123 counter: fluorescence retest of MPTP screen hits in isolated mitochondria, single concentration; shares compounds with MPTP inh; membrane potential, Rhodamine 123 fluorescence; inhibition, % at 10 µM; 78% of 5,000 active; AID 624504, 2012; in the data active = inhibition above about 22%
MPTP swell DR: mitochondrial permeability transition pore inhibitors, dose response, biochemical, absorbance, uHTS hits | shares compounds with MPTP inh | isolated mitochondria swelling | 58% of 780 active | AID 651561, 2012 | IC50, µM; in the data active = IC50 below about 20 µM
MPTP cs DR: fluorescent counter-screen in isolated mitochondria, dose response, counter-screen for MPTP inhibitor project, biochemical, fluorescence, uHTS hits; shares compounds with MPTP inh; isolated mitochondria counterscreen, fluorescence read-out; IC50, µM; 49% of 780 active; in the data active = IC50 below about 80 µM
Each line names hits and unclear results; the compound was inactive in the other large screens (follow-up assays come after a bar, where shown). Rows were chosen to be rich in hits. Some 2.4% of all compounds tested hit in one or more screens of this group.

CCc1c(C)nc(SCC(=O)N2CCCCC2CC)[nH]c1=O (stereo unspecified)	none
CC(C)(C)C(=O)N1CCN(c2ccnc3cc(Cl)ccc23)CC1	none
CNC(=O)NNC(=O)c1onc(-c2c(Cl)cccc2Cl)c1C(=O)OC	none
COc1ccc(OCC(=O)N2CCN(c3nnc(-c4ccc(C)cc4)c4ccccc34)CC2)cc1	MPTP inh 60 | Rh123 counter inactive | MPTP swell DR 20 | MPTP cs DR 22
CCOC(=O)NC(=O)/C(C#N)=N\Nc1cccc(Cl)c1	MPTP inh 93 | Rh123 counter 73
CC1(C)C/C(=N\O)C(C(O)c2cccc([N+](=O)[O-])c2)C(C)(C)N1 (stereo unspecified)	none
Cc1cc(F)ccc1NC(=O)Nc1ccc2c(c1)OCO2	none
CC1CCCN(C(=S)SCC(=O)c2cc(Br)cc(Br)c2O)C1 (stereo unspecified)	MPTP inh 59 | Rh123 counter 32
O=[N+]([O-])c1ccc(N2CCN(C(=S)Nc3cccc(F)c3)CC2)cc1	MPTP inh 55 | Rh123 counter 58
CC(C)(C)c1ccc(C2CC2C(=O)N/N=C\c2ccc[nH]2)cc1 (stereo unspecified)	MPTP inh 105, aDG glyco act 9.1 | Rh123 counter 98
COC(=O)c1ccccc1COc1cccn2c(N(C)Cc3cccs3)c(C)nc12	none (no result: Jurkat NFkB inh, 697 NFkB inh, NR2E3 ag-2)
COc1cc(C(=S)N2CCOCC2)cc(Br)c1OS(=O)(=O)c1ccccc1	none
COc1ccc(CCNC(=O)Nc2cccc([N+](=O)[O-])c2)cc1	MPTP inh 84.9 | Rh123 counter 82.8
Cc1ccc(S(=O)(=O)Oc2ccc(N3C(=O)C4C5CCC(C5)C4C3=O)cc2)cc1 (stereo unspecified)	none
Cc1c(C)n(Cc2ccccc2)c2ncnc(Cl)c12	MPTP inh 56 | Rh123 counter 65
O=C(/C(Br)=C/Nc1cc(Cl)ccc1Cl)C(F)(F)F	MPTP inh 95.9 | Rh123 counter 93.5
CC1CCc2nc(NC(=O)CN3CCN(Cc4ccc5c(c4)OCO5)CC3)sc2C1 (stereo unspecified)	MPTP inh 56 | Rh123 counter inactive | MPTP swell DR inactive | MPTP cs DR 46
COc1cc(C2CC(c3cccs3)=NN2C(=O)CCl)ccc1OC(F)F (stereo unspecified)	none
COC(=O)C1CC(=O)c2ccsc2C1 (stereo unspecified)	none
COc1ccc(NC(=O)c2cc3ccccc3cc2O)cc1	none
CC1CCN(c2nc3nonc3nc2Nc2ccc(F)cc2)CC1	MPTP inh 73 | Rh123 counter 75
Cc1ccccc1-n1ncc2c(SCC(=O)NC3CCCC3)ncnc21	MPTP inh 80 | Rh123 counter 28
Cc1c(NC(=O)c2cc3c(s2)-c2ccccc2OC3)cccc1[N+](=O)[O-]	MPTP inh 64 | Rh123 counter 77
CCOC(=O)c1ccc(Cl)c(S(=O)(=O)N2CCCC2)c1	none
COc1ccc(Br)cc1C(=O)Nc1ccc(C(=O)NCC(C)C)cc1	none
C=CCNc1nc(-c2ccc([N+](=O)[O-])cc2)cs1	none
COc1ccccc1C1CC(=O)Nc2cc3c(cc21)OCCO3 (stereo unspecified)	none
Cc1csc(NC(=O)CSc2nnc(-c3ccoc3C)o2)n1	none
NCC12CC3CC(C1)CC(c1ccc(Cl)cc1)(C3)C2	MPTP inh 75.4 | Rh123 counter inactive | MPTP swell DR 3.68 | MPTP cs DR 41.6
O=C(Cc1c(Cl)cccc1Cl)Nc1ccncc1Cl	none
COc1cc(CNC(=O)c2cc(-c3cc(Cl)ccc3OC)n[nH]2)cc(OC)c1	none (no result: Jurkat NFkB inh, 697 NFkB inh, NR2E3 ag-2)
CN1CCN(CCCC(=O)c2ccc(C3CCCC3)cc2)CC1	MPTP inh 79 | Rh123 counter inactive | MPTP swell DR 5.9 | MPTP cs DR 19
Cc1cc(C)n(-c2nc(NCCN(C)C)c3c4c(sc3n2)CCCC4)n1	none
O=c1[nH]c2cc3c(cc2cc1C(c1nnnn1C1CCCCC1)N1CCSCC1)OCCO3 (stereo unspecified)	MPTP inh 63 | Rh123 counter inactive
O=S(=O)(Nc1ccc(N=Nc2ccc(O)c3ccccc23)cc1)c1ccccc1	none
COc1cccc(NC(=O)CCc2nc(-c3ccccc3F)no2)c1	none
Cc1nc(Nc2ccc(F)cc2)[nH]c(=O)c1CCC(C)C	MPTP inh 95 | Rh123 counter 77
CC(C)(C)C1CCC(OCC(O)CN2CCN(c3ccccc3)CC2)CC1 (stereo unspecified)	MPTP inh 85 | Rh123 counter inactive | MPTP swell DR inactive | MPTP cs DR inactive
Cc1ccc(S(=O)(=O)N(CC(=O)Nc2ccc(Cl)c([N+](=O)[O-])c2)C2CCCCC2)cc1	MPTP inh 91.0 | Rh123 counter 81.0
COc1ccc(Cl)cc1C(=O)Nc1ccc(CN2CCCCC2)cc1	MPTP inh 56.8 | Rh123 counter inactive | MPTP swell DR 7.12 | MPTP cs DR inactive
COc1ccc2cnn(-c3ccc(OC(F)(F)F)cc3)c(=O)c2c1OC	none
CCC(NC(=S)NCc1ccc(F)cc1)c1ccc(C(C)C)cc1 (stereo unspecified)	MPTP inh 78.7 | Rh123 counter 90.6
COC(=O)c1cc(NC(=O)c2cc(-c3ccc(OC)cc3)oc2C(F)(F)F)ccc1N1CCOCC1	none
O=C(CSc1nc2cc(Cl)c(Cl)cc2[nH]1)c1ccc2c(c1)OCO2	MPTP inh 78.4 | Rh123 counter 72.6
Cc1occc1-c1nnc(SCC(=O)Nc2nc(C(C)(C)C)cs2)o1	MPTP inh 94.4 | Rh123 counter 89.7
Cc1ccc2c(c1)c1c3n2CCN(C(=O)CN2CCN(C)CC2)C3CCC1 (stereo unspecified)	MPTP inh 75 | Rh123 counter inactive | MPTP swell DR 20 | MPTP cs DR inactive
CCN(C)C1CN(Cc2cn(Cc3ccc(F)cc3)nn2)S(=O)(=O)C1 (stereo unspecified)	none (no result: Jurkat NFkB inh, 697 NFkB inh, NR2E3 ag-2)
Oc1c(Cl)cc(Cl)cc1CNc1ccc(Br)cn1	MPTP inh 72 | Rh123 counter 83
